The text below walks through data of publication PMC6468299 (Nucleic Acids Research, 2019).

pIC50: −log10 of the molar value.

One experiment addresses T1, DNA polymerase γ (Pol-γ) (Homo sapiens, UniProt P54098).
T1 sequence (P54098 1-1239): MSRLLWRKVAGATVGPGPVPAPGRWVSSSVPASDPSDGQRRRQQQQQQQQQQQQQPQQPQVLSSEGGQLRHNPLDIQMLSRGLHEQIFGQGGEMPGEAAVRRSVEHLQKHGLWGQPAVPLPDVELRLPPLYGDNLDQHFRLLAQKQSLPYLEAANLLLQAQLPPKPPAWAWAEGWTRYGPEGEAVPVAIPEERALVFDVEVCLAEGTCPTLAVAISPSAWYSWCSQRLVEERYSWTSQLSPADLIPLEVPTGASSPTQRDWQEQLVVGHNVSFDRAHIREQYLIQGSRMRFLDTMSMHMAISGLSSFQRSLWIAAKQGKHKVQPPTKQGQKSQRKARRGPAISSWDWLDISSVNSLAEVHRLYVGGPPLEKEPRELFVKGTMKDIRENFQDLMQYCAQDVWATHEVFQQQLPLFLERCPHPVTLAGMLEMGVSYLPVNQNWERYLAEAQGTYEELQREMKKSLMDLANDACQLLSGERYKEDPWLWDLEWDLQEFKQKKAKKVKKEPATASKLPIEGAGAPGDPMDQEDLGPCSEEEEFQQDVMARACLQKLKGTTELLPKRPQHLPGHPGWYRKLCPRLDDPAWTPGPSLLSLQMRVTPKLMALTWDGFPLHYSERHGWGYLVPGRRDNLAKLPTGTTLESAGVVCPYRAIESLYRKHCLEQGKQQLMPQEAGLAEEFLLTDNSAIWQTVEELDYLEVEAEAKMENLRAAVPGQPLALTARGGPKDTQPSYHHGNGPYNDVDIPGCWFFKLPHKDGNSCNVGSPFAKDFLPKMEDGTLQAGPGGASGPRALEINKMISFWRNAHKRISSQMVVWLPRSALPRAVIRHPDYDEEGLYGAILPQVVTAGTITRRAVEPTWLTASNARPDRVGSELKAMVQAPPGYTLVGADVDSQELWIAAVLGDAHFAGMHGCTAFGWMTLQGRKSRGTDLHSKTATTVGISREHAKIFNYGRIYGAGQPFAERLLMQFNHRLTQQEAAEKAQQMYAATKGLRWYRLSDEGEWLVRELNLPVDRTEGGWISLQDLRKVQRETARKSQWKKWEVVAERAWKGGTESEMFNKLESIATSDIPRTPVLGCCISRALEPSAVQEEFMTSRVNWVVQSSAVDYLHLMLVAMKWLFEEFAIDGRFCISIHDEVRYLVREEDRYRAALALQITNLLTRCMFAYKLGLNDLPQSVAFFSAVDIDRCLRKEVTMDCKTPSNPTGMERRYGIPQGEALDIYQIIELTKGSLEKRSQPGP
The experiment is described as follows: DNA polymerase inhibition assay, Pol-γ. The format is biochemical. The conditions noted are these: 1 h, 3H-dTTP incorporation. The essentials: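 Reactions contained 25 μM each dATP/dCTP/dGTP, 25 nM TTP plus 1 μCi ³H-TTP, 160 nM template/primer, and serially diluted test nucleotide (0–200 μM). Incubation was 1 h at 37°C, stopped with TCA (10% final). DNA was precipitated 40 min at 4°C, washed and scintillation-counted; inhibition was taken from reduced radioactivity.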

The next experiment has as its target T2, Pol-γ (exo- mutant) (Homo sapiens, UniProt P54098, D198A/E200A).
T2 sequence (P54098 26-1239 D198A/E200A limits assumed): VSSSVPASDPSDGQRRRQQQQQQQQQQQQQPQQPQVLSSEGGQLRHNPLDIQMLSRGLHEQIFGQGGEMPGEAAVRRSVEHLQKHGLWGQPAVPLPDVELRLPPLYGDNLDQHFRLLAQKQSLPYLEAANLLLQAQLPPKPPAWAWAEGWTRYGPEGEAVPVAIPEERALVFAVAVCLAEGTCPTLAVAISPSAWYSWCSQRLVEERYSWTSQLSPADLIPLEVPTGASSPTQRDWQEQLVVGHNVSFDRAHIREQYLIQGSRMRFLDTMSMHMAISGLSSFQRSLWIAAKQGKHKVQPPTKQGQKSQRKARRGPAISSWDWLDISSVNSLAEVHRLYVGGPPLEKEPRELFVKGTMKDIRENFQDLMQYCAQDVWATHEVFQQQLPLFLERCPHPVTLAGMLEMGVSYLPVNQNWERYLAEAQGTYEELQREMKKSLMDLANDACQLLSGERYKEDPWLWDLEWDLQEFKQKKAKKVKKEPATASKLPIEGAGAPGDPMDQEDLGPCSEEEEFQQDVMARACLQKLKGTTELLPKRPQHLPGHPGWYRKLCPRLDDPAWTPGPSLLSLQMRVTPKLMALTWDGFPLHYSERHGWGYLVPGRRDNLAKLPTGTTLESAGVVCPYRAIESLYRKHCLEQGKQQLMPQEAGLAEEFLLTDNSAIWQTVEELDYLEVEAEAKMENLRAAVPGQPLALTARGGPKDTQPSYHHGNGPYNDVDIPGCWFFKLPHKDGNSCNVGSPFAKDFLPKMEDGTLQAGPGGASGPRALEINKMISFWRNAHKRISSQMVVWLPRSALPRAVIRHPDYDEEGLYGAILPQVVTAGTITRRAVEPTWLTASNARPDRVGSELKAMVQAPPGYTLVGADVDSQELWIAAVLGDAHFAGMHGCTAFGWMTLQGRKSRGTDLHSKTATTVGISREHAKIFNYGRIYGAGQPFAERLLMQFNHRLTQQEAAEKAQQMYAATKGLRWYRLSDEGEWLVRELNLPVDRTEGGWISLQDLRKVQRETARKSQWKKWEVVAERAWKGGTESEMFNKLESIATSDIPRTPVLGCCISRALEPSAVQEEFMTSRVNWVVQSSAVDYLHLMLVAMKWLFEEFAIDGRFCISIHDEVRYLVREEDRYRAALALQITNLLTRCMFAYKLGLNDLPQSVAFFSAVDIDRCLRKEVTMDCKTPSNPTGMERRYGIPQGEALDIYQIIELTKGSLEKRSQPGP
The experiment is described as follows: Non-obligate chain termination assay. Type of experiment: biochemical. The following applies: for chain elongation with analog in excess over dTTP: analog 1 μM at 10-fold (FIAU-TP also 100-fold) excess over dTTP; for chain elongation with analog substituted for dTTP: analog 1 μM, no dTTP; for effect on chain elongation in the presence of native dTTP: dTTP 1 μM, analog at 0.01, 0.1 or 1 μM, 37°C, 10 min. The essentials: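 A 23-mer DNA primer was 5′-end labelled with γ-³²P ATP and annealed to a 50-mer template. Extension required reading through nine consecutive template adenosines. Reactions used 10 units exonuclease-deficient human Pol-γ, with test analogue (0.01–1 μM) alone or with dTTP, plus native dATP/dCTP/dGTP, for 10 min at 37°C. Samples were stopped with loading dye, heated 100°C 5 min, run on 12% urea PAGE and phosphorimaged.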

Usually pIC50 stands for the IC50 on a negative log10 scale, so that one unit is a factor of ten. Higher therefore signals a small IC50. As a reminder, the IC90 is the concentration needed for an effect of 90%. High values mean a need for much substance, low ones an effect from little substance. At DNA polymerase γ (Pol-γ), `Nc1ncnc2c1ncn2[C@@H]1O[C@H](COP(=O)(O)OP(=O)(O)OP(=O)(O)O)[C@@H](O)[C@H]1F` [2′-F-ATP] had a pIC50 of less than 3.70 and an IC90 greater than 200 µM.
Taken in the same sequence, the figures for `Nc1ccn([C@@H]2O[C@H](COP(=O)(O)OP(=O)(O)OP(=O)(O)O)[C@@H](O)[C@H]2F)c(=O)n1` [2′-F-CTP] were less than 3.70 and greater than 200 µM.
For `Nc1nc2c(ncn2[C@@H]2O[C@H](COP(=O)(O)OP(=O)(O)OP(=O)(O)O)[C@@H](O)[C@H]2F)c(=O)[nH]1` [2′-F-GTP], at DNA polymerase γ (Pol-γ), the pIC50 is less than 3.70 and the IC90 is greater than 200 µM.
On DNA polymerase γ (Pol-γ), `O=c1ccn([C@@H]2O[C@H](COP(=O)(O)OP(=O)(O)OP(=O)(O)O)[C@@H](O)[C@H]2F)c(=O)[nH]1` [2′-F-UTP] gave a pIC50 of less than 3.70 and an IC90 greater than 200 µM. For the same compound, at Pol-γ (exo- mutant), the “chain elongation with analog in excess over dTTP” value is listed as “the presence of dTTP reduced the elongation defect”, the “chain elongation with analog substituted for dTTP” value is given as “weak smear of elongated species with very little full-length product” and the “effect on chain elongation in the presence of native dTTP” value is “essentially no impact on chain elongation”.
In the case of `O=c1[nH]c(=O)n([C@@H]2O[C@H](COP(=O)(O)OP(=O)(O)OP(=O)(O)O)[C@@H](O)[C@@H]2F)cc1I` [FIAU-TP, fialuridine triphosphate, reference compound], on DNA polymerase γ (Pol-γ), the pIC50 was 5.98 and the 90% effect level (IC90) was put at 13.4 µM. Further, on Pol-γ (exo- mutant), the “chain elongation with analog in excess over dTTP” value is listed as “continued to strongly impair elongation”; the “chain elongation with analog substituted for dTTP” value is reported as “restricted elongation products to 31 nucleotides in length”; the “effect on chain elongation in the presence of native dTTP” value was “caused a reduction in full-length product and an increase in shorter products at the highest concentration”.
